ChEMBL document CHEMBL2040734, “Benzothiazoles: search for anticancer agents” (2012)

Legend:
Assay type in all cases: functional
OVCAR-5 = assay: Cytotoxicity against human OVCAR5 cells assessed as cell growth at 100 uM after 48 hrs by sulforhodamine B assay; conditions: OVCAR-5, 48 h, read-out: Activity
LOX IMVI = assay: Cytotoxicity against human LOXIMVI cells assessed as cell growth at 10 uM after 48 hrs by sulforhodamine B assay; conditions: read-out: Activity
OVCAR-3 = assay: Cytotoxicity against human OVCAR3 cells assessed as cell growth at 1 uM after 48 hrs by sulforhodamine B assay; conditions: OVCAR-3, 48 h, read-out: Activity
M14 [1] = assay: Cytotoxicity against human M14 cells assessed as cell growth at 0.01 uM after 48 hrs by sulforhodamine B assay; conditions: M14, 48 h, read-out: Activity
MDA-MB-231 = assay: Cytotoxicity against human MDA-MB-231 cells assessed as cell growth at 100 uM after 48 hrs by sulforhodamine B assay; conditions: MDA-MB-231, 48 h, read-out: Activity
EKVX = assay: Cytotoxicity against human EKVX cells assessed as cell growth at 10 uM after 48 hrs by sulforhodamine B assay; conditions: read-out: Activity
Summary of the method: (§1)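 Five-dose NCI panel run at 0.01, 0.1, 1, 10 and 100 µM. Cells were in RPMI 1640 with 5% FBS and 2 mM L-glutamine, seeded at 5000–40,000 cells/well and pre-incubated 24 h. Drug was diluted from a DMSO stock into medium with 50 µg/ml gentamicin. Exposure was 48 h at 37 °C, 5% CO2. Cells were fixed with cold TCA and stained with 0.4% SRB, read at 515 nm. Percent growth came from time-zero, control and test absorbances.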

M14 [2] = assay: Cytotoxicity against human M14 cells assessed as cell growth at 1 uM after 48 hrs by sulforhodamine B assay; conditions: M14, 48 h, read-out: Activity
NCI-H460 = assay: Cytotoxicity against human NCI-H460 cells assessed as cell growth at 10 uM after 48 hrs by sulforhodamine B assay; conditions: NCI-H460, 48 h, read-out: Activity
A549 = assay: Cytotoxicity against human A549 cells assessed as cell growth at 1 uM after 48 hrs by sulforhodamine B assay; conditions: A549, 48 h, read-out: Activity
Summary of the method: (§2)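 NCI-60 five-dose screen. Cells were grown in RPMI 1640 with 5% FBS and 2 mM L-glutamine and preincubated 24 h. Compound (DMSO stock) was tested at 0.01, 0.1, 1, 10 and 100 µM for 48 h at 37 °C. Cells were fixed in situ with cold TCA (final 10%) and stained with 0.4% SRB. A515 was read, and percent growth was calculated against time-zero and control plates.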

MDA-MB-435 = assay: Cytotoxicity against human MDA-MB-435 cells assessed as cell growth at 1 uM after 48 hrs by sulforhodamine B assay; conditions: MDA-MB-435, 48 h, read-out: Activity
A498 = assay: Cytotoxicity against human A498 cells assessed as cell growth at 10 uM after 48 hrs by sulforhodamine B assay; conditions: A498, 48 h, read-out: Activity; summary of the method: as §2
HCT-15 = assay: Growth inhibition of human HCT15 cells after 48 hrs by sulforhodamine B assay; conditions: HCT-15, 48 h
Summary of the method: (§3)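 Adherent NCI-60 lines were grown in RPMI 1640 with 5% FBS and 2 mM L-glutamine, plated at 5000–40,000 cells/well and preincubated 24 h. They were then exposed to five concentrations (0.01–100 µM, from a DMSO stock) for 48 h at 37 °C, 5% CO2. Cells were fixed with cold TCA (10% final, 60 min, 4 °C) and stained with 0.4% SRB. Dye was solubilized in 10 mM Tris base and A515 read. GI50 was derived from time-zero, control and treated absorbances.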

NCI-H522 = assay: Cytotoxicity against human NCI-H522 cells assessed as cell growth at 10 '-5 M after 48 hrs by sulforhodamine B assay; conditions: NCI-H522, 48 h, read-out: Activity
SNB-19 = assay: Cytotoxicity against human SNB19 cells assessed as cell growth at 10 uM after 48 hrs by sulforhodamine B assay; conditions: SNB-19, 48 h, read-out: Activity
SF-295 = assay: Cytotoxicity against human SF295 cells assessed as cell growth at 0.1 uM after 48 hrs by sulforhodamine B assay; conditions: SF-295, 48 h, read-out: Activity
HL-60(TB) = assay: Cytotoxicity against human HL-60(TB) cells assessed as cell growth at 0.01 uM after 48 hrs by sulforhodamine B assay; conditions: HL-60, 48 h, read-out: Activity
Summary of the method: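 NCI five-dose screen on the HL-60(TB) leukaemia line, grown in RPMI 1640 with 5% FBS and 2 mM L-glutamine and plated for 24 h before dosing. DMSO stocks were diluted in medium. Cells were exposed 48 h at 37 °C, then settled cells were fixed in 16% TCA (final) and stained with SRB, absorbance 515 nm. Percent growth = (Ti−Tz)/(C−Tz)×100, or (Ti−Tz)/Tz×100 when Ti<Tz.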

HT-29 = assay: Cytotoxicity against human HT-29 cells assessed as cell growth at 0.01 uM after 48 hrs by sulforhodamine B assay; conditions: HT-29, 48 h, read-out: Activity; summary of the method: as §1
BT-549 = assay: Growth inhibition of human BT549 cells after 48 hrs by sulforhodamine B assay; conditions: BT-549, 48 h
Summary of the method: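 Cells were in RPMI 1640 with 5% FBS and pre-incubated 24 h. Read-out was TCA fixation, SRB staining and absorbance at 515 nm. GI50 was the concentration where [(Ti−Tz)/(C−Tz)]×100 = 50, taken from log concentration vs % growth curves. It is given as ">" the top concentration when not reached.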

KM12 = assay: Cytotoxicity against human KM12 cells assessed as cell growth at 0.01 uM after 48 hrs by sulforhodamine B assay; conditions: KM12, 48 h, read-out: Activity
CAKI-1 [3] = assay: Growth inhibition of human Caki1 cells after 48 hrs by sulforhodamine B assay; conditions: CAKI-1, 48 h; for CC50: read-out: LC50 (the source's name); summary of the method: as §3
OVCAR-4 = assay: Cytotoxicity against human OVCAR4 cells assessed as cell growth at 100 uM after 48 hrs by sulforhodamine B assay; conditions: OVCAR-4, 48 h, read-out: Activity
CAKI-1 [4] = assay: Cytotoxicity against human Caki1 cells assessed as cell growth at 0.01 uM after 48 hrs by sulforhodamine B assay; conditions: CAKI-1, 48 h, read-out: Activity; summary of the method: as §2
SN12C [5] = assay: Cytotoxicity against human SN12C cells assessed as cell growth at 0.01 uM after 48 hrs by sulforhodamine B assay; conditions: read-out: Activity
SK-OV-3 = assay: Cytotoxicity against human SKOV3 cells assessed as cell growth at 10 uM after 48 hrs by sulforhodamine B assay; conditions: SK-OV-3, 48 h, read-out: Activity
SN12C [6] = assay: Growth inhibition of human SN12C cells after 48 hrs by sulforhodamine B assay; conditions: for CC50: read-out: LC50 (the source's name); summary of the method: as §3
RXF 393 = assay: Cytotoxicity against human RXF393 cells assessed as cell growth at 100 uM after 48 hrs by sulforhodamine B assay; conditions: RXF 393, 48 h, read-out: Activity

| SMILES | growth at 100 µM (OVCAR-5) [%] | growth at 10 µM (LOX IMVI) [%] | growth at 1 µM (OVCAR-3) [%] | growth at 0.01 µM (M14 [1]) [%] | growth at 100 µM (MDA-MB-231) [%] | growth at 10 µM (EKVX) [%] | growth at 1 µM (M14 [2]) [%] | growth at 10 µM (NCI-H460) [%] | growth at 1 µM (A549) [%] | growth at 1 µM (MDA-MB-435) [%] | growth at 10 µM (A498) [%] | GI50 (HCT-15) [µM] | LC50 (HCT-15) [µM] | TGI (HCT-15) [µM] | growth at 10 µM (NCI-H522) [%] | growth at 10 µM (SNB-19) [%] | growth at 0.1 µM (SF-295) [%] | growth at 0.01 µM (HL-60(TB)) [%] | growth at 0.01 µM (HT-29) [%] | TGI (BT-549) [µM] | other results |
| --- | --- | --- | --- | --- | --- | --- | --- | --- | --- | --- | --- | --- | --- | --- | --- | --- | --- | --- | --- | --- | --- |
| Cc1ccc2nc(Nc3c(C)cccc3C)sc2c1 | 78 | 23 | 72 | 106 | -6 | 39 | 58 | 22 | 83 | -8 | -1 | 0.92 | > 100 | > 100 | 19.7 | 47 | 88 | 107 | 98 | > 100 | CC50 (BT-549; read-out: LC50 (the source's name)): > 100 µM; growth at 0.01 µM (KM12): 101%; GI50 (CAKI-1 [3]): 0.564 µM; TGI (CAKI-1 [3]): > 100 µM; CC50 (CAKI-1 [3]): > 100 µM; growth at 100 µM (OVCAR-4): 77%; growth at 0.01 µM (CAKI-1 [4]): 93%; growth at 0.01 µM (SN12C [5]): 88%; growth at 10 µM (SK-OV-3): 47%; TGI (SN12C [6]): > 100 µM; CC50 (SN12C [6]): > 100 µM; growth at 100 µM (RXF 393): 24% |
| Clc1cccc(Cl)c1Nc1nc2cccc(Cl)c2s1 | -96 | -83 | 50 | 103 | -70 | -89 | 73 | -75 | 55 | 46 | -97 | 1.16 | 5.69 | 2.57 | -64 | -74 | 82 | 104 | 100 | 3.01 | GI50 (BT-549): 1.5 µM; growth at 0.01 µM (KM12): 99%; GI50 (CAKI-1 [3]): 0.259 µM; TGI (CAKI-1 [3]): 1.46 µM; CC50 (CAKI-1 [3]): 4.23 µM; growth at 100 µM (OVCAR-4): -87%; growth at 0.01 µM (CAKI-1 [4]): 92%; growth at 0.01 µM (SN12C [5]): 91%; growth at 10 µM (SK-OV-3): -89%; GI50 (SN12C [6]): 0.772 µM; TGI (SN12C [6]): 2.12 µM; CC50 (SN12C [6]): 4.85 µM; growth at 100 µM (RXF 393): -40% |
